Measured values reported in ChEMBL document CHEMBL1124974, “Orally potent human renin inhibitors derived from angiotensinogen transition state: design, synthesis, and mode of interaction” (J Med Chem, 1990).

What was measured:
[1] = target: T1, Renin (Homo sapiens, UniProt P00797); assay: Tested for inhibition of human plasma renin; assay type: cell-free
T1 sequence (P00797 whole entry): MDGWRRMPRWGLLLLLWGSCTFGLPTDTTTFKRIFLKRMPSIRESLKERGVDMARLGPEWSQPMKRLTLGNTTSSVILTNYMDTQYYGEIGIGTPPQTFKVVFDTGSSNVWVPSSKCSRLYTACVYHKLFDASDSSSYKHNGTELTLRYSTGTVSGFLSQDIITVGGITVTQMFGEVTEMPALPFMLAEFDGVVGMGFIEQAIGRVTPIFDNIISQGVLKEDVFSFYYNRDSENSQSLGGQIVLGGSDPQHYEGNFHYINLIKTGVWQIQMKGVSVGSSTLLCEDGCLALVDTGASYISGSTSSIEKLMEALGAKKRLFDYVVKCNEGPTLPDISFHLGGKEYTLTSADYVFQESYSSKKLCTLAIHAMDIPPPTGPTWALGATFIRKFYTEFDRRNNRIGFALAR
How it was run: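 Human plasma containing EDTA-2Na (14 mM) and neomycin sulfate (0.3%) mixed with 0.5 M phosphate buffer pH 7.0, Phe-Ala-Pro (20 mM aqueous stock) and inhibitor in DMSO; 60 min at 37 °C; angiotensin I generated quantified by radioimmunoassay.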

[2] = target: T1, Renin; assay: Tested for inhibition of renin from human
[3] = target: T2, Angiotensin-converting enzyme (Oryctolagus cuniculus, UniProt P12822); assay: Tested for inhibition of Angiotensin I converting enzyme from rabbit.
T2 sequence (P12822 whole entry): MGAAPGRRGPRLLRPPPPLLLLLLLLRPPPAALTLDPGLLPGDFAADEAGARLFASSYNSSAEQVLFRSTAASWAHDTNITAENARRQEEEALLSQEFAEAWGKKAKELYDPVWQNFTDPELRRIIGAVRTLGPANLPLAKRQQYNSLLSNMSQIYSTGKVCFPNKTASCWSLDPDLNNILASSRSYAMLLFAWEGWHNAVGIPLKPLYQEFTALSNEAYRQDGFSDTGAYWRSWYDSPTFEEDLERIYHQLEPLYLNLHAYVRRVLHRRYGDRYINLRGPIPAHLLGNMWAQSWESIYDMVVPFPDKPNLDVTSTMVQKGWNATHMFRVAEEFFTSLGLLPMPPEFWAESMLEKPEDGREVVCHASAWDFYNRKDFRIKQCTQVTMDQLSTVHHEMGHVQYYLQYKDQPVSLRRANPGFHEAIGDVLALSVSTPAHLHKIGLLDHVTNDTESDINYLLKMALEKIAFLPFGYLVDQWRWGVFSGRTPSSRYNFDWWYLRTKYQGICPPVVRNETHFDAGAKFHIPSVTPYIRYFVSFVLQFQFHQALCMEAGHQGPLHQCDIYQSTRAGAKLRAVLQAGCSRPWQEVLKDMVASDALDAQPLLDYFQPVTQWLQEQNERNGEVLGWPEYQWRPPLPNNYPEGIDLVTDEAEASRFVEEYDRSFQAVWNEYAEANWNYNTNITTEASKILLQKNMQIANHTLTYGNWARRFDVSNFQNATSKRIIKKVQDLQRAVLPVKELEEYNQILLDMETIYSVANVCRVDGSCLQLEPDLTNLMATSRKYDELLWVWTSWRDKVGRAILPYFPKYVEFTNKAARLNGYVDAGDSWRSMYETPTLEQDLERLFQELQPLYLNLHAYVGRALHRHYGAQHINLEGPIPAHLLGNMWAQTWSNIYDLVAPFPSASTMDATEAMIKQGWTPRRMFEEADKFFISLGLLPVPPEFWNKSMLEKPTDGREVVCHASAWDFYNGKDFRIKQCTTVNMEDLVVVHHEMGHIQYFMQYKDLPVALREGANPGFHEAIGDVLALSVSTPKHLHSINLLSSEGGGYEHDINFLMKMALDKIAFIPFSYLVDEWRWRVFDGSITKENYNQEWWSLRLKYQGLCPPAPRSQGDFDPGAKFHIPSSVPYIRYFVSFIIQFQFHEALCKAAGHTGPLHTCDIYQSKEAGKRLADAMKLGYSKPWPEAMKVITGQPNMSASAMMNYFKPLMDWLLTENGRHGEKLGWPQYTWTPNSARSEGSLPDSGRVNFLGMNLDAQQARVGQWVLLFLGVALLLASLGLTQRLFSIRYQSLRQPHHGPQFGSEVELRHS
How it was run: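 Inhibition measured at 37 °C with Hip-His-Leu substrate, pH 8.3.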

[4] = target: T3, Cathepsin D (Bos taurus, UniProt P80209); assay: Tested for inhibition of Cathepsin D from bovine
T3 sequence (P80209 whole entry): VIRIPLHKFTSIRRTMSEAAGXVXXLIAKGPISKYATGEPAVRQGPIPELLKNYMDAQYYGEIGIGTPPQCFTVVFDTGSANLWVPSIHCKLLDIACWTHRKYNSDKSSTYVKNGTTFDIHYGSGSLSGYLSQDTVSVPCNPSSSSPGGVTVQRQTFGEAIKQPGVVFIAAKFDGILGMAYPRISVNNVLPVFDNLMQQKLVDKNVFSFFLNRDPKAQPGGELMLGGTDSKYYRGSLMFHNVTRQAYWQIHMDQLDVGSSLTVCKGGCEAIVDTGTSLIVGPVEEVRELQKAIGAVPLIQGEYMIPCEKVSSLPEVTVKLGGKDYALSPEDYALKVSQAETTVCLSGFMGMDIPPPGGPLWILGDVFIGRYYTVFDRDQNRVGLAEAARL
How it was run: (§1)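 Run at 37 °C with hemoglobin substrate at pH 3.2 for cathepsin D, casein substrate at pH 2.0 for pepsin.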

[5] = target: Pepsin A (Sus scrofa, UniProt P00791); assay: Tested for inhibition of pepsin from porcine; how it was run: as §1
Pepsin A, sequence (P00791 whole entry): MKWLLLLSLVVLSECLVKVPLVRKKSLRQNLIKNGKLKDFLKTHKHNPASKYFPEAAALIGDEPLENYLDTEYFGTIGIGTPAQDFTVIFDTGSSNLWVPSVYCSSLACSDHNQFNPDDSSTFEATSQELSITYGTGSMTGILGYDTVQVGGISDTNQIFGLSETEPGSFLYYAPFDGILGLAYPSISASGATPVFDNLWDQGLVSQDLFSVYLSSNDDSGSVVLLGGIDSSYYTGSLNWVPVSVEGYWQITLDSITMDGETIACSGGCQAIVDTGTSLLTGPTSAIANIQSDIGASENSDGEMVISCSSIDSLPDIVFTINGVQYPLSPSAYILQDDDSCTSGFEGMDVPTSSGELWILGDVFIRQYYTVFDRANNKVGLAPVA

SMILES	IC50 [1]	IC50 [2]	IC50 [3]	IC50 [4]	IC50 [5]
CC(C)OC(=O)[C@H](O)[C@H](CC1CCCCC1)NC(=O)[C@@H](Cc1c[nH]cn1)NC(=O)[C@@H](CC(=O)N1CCOCC1)Cc1cccc2ccccc12	2300 nM	2500 nM			
CC(C)OC(=O)[C@@H](O)[C@@H](CC1CCCCC1)NC(=O)[C@H](Cc1c[nH]cn1)NC(=O)[C@@H](CC(=O)N1CCOCC1)Cc1cccc2ccccc12	4200 nM	2700 nM			
CC(C)CC(=O)N[C@H](C(=O)N[C@H](C(=O)N[C@@H](CC(C)C)[C@@H](O)CC(=O)N[C@@H](C)C(=O)N[C@@H](CC(C)C)[C@@H](O)CC(=O)O)C(C)C)C(C)C [PEPSTATIN]			> 100000 nM		18 nM

More lines, now with the values ahead:

IC50 [1]	IC50 [2]	IC50 [3]	IC50 [4]	IC50 [5]	SMILES
1500 nM	4200 nM				CC(C)OC(=O)[C@H](O)[C@H](CC1CCCCC1)NC(=O)[C@H](Cc1c[nH]cn1)NC(=O)[C@H](CC(=O)N1CCOCC1)Cc1cccc2ccccc12
4.7 nM	2.4 nM	> 100000 nM	80000 nM	> 100000 nM	CC(C)OC(=O)[C@H](O)[C@H](CC1CCCCC1)NC(=O)[C@H](Cc1c[nH]cn1)NC(=O)[C@@H](CC(=O)N1CCOCC1)Cc1cccc2ccccc12
2100 nM	3500 nM				CC(C)OC(=O)[C@H](O)[C@@H](CC1CCCCC1)NC(=O)[C@H](Cc1c[nH]cn1)NC(=O)[C@@H](CC(=O)N1CCOCC1)Cc1cccc2ccccc12
270 nM	110 nM				CC(C)OC(=O)C(O)[C@@H](Cc1ccccc1)NC(=O)[C@H](Cc1cnc[nH]1)NC(=O)[C@@H](CC(=O)N1CCOCC1)Cc1cccc2ccccc12 (some centres not stated)
